# Reference: ChEMBL document CHEMBL4765248, “Design, synthesis, biological evaluation and molecular docking study of novel thieno[3,2-d]pyrimidine derivatives as potent FAK inhibitors” (Eur J Med Chem, 2020)
# Key:
# U-87 MG = assay: Antiproliferative activity against human U-87MG cells assessed as inhibition of cell growth measured after 72 hrs by MTT assay; format: functional, cell-based, U-87MG ATCC
# In short: (§1)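 Cells were seeded at 4000–5000/well and held 24 h at 37 °C in 5% CO2. Compounds were added at the indicated final concentrations and incubated 72 h. MTT was added (5 mg/mL in PBS, stated as final) for 4 h at 37 °C. Formazan was dissolved in DMSO and absorbance read at 490 nm. The 50% growth-inhibitory concentration is the mean of three independent experiments ± SE.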
# HK-2 = assay: Cytotoxicity against human HK2 cells assessed as inhibition of cell proliferation measured after 72 hrs by MTT assay; format: cell-based; conditions: HK-2, 72 h; in short: as §1
# Focal adhesion kinase 1 = Focal adhesion kinase 1 (Homo sapiens, UniProt Q05397); assay: Inhibition of N-terminal GST-fused human truncated FAK (376 to 1052 residues) expressed in baculovirus expression system using tyrosine kinase peptide as substrate measured after 50 mins in presence of ATP by homogenous time resolved flourescence assay
# Focal adhesion kinase 1, sequence (Q05397 whole entry, the tested form may be a part): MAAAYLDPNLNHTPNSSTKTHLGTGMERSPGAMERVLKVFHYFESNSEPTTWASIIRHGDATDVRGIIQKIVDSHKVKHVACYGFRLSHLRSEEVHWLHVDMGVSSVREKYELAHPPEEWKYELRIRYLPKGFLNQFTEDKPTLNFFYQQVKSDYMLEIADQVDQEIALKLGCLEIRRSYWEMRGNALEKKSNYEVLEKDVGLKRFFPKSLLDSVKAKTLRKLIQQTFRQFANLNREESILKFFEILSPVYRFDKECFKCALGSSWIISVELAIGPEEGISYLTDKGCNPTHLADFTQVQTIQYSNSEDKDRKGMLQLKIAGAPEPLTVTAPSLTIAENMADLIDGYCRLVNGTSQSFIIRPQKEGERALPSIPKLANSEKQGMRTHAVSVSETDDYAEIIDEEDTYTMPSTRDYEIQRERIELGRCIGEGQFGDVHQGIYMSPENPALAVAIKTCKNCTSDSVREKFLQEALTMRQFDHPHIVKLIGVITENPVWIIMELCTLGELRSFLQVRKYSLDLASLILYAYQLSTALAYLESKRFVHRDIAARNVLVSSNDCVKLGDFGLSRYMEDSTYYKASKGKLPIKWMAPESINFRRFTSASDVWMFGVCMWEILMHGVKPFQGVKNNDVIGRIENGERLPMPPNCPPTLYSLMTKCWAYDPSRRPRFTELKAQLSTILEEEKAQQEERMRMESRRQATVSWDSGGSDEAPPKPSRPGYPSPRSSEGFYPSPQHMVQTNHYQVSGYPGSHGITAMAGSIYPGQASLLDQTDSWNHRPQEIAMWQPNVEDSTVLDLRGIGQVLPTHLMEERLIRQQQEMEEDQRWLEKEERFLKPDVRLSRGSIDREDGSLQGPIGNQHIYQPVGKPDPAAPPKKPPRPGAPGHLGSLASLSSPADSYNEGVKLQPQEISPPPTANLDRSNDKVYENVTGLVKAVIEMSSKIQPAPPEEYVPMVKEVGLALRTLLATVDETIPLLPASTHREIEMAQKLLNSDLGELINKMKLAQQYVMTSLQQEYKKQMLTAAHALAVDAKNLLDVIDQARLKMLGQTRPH
# MDA-MB-231 = assay: Antiproliferative activity against human MDA-MB-231 cells assessed as inhibition of cell growth measured after 72 hrs by MTT assay; format: functional, cell-based; conditions: MDA-MB-231, 72 h; in short: as §1
# A549 = assay: Antiproliferative activity against human A549 cells assessed as inhibition of cell growth measured after 72 hrs by MTT assay; format: functional, cell-based; conditions: A549, 72 h; in short: as §1
SMILES,IC50 (U-87 MG),IC50 (HK-2),IC50 (Focal adhesion kinase 1),IC50 (MDA-MB-231),IC50 (A549)
COc1cc(C(=O)NC2CCNCC2)ccc1Nc1ncc2scc(-c3ccccc3OC)c2n1,6400 nM,12.2 µM,27.2 nM,2240 nM,2880 nM
COc1ccccc1-c1csc2cnc(Nc3ccc(C(=O)NC4CCNCC4)cc3)nc12,650 nM,11.4 µM,38.8 nM,110 nM,360 nM
COc1ccccc1-c1csc2cnc(Nc3ccc(CP(=O)(OC)OC)cc3)nc12,1710 nM,–,134 nM,7810 nM,1800 nM
COc1ccccc1-c1csc2cnc(Nc3ccc(C(=O)NC4CCNCC4)cc3C)nc12,250 nM,–,26.5 nM,3240 nM,3420 nM
COc1ccccc1-c1csc2cnc(Nc3ccc(C(=O)N[C@H]4CCNC4)c(F)c3)nc12,–,–,132 nM,560 nM,870 nM
CCOP(=O)(OCC)C(O)c1ccc(Nc2ncc3scc(-c4ccccc4OC)c3n2)cc1 (centres undefined),1950 nM,–,321 nM,2640 nM,350 nM
COc1cc(C(=O)NC2CCNCC2)c(F)cc1Nc1ncc2scc(-c3ccccc3OC)c2n1,3590 nM,0.78 µM,38.2 nM,1160 nM,1900 nM
COc1ccccc1-c1csc2cnc(Nc3ccc(C(=O)NC[C@H]4CCCNC4)c(F)c3)nc12,–,–,149 nM,8620 nM,4450 nM
COc1ccccc1-c1csc2cnc(Nc3ccc(C(=O)NC[C@@H]4CCCNC4)c(F)c3)nc12,–,–,111 nM,2890 nM,5050 nM
COc1ccccc1-c1csc2cnc(Nc3cc(F)c(C(=O)NC4CCNCC4)cc3F)nc12,1480 nM,–,24.2 nM,2570 nM,5390 nM
COc1ccc(-c2csc3cnc(Nc4ccc(CP(=O)(OC)OC)cc4)nc23)cc1,–,–,1060 nM,–,–
CCOP(=O)(Cc1ccc(Nc2ncc3scc(-c4ccccc4OC)c3n2)cc1)NC (centres undefined),1300 nM,–,184 nM,1210 nM,1730 nM
COc1ccccc1-c1csc2cnc(Nc3ccc(C(=O)NC4CCNCC4)c(C)c3)nc12,460 nM,4.45 µM,25.7 nM,240 nM,870 nM
COc1ccccc1-c1csc2cnc(Nc3ccc(C(=O)NCC4CCNCC4)c(F)c3)nc12,–,–,120 nM,1530 nM,3410 nM
COc1ccccc1-c1csc2cnc(Nc3ccc(C(=O)NC4CCOCC4)c(F)c3)nc12,–,–,118 nM,5350 nM,5710 nM
COc1ccccc1-c1csc2cnc(Nc3ccc(C(=O)NC4CCN(C)CC4)c(F)c3)nc12,–,–,47.8 nM,350 nM,660 nM
COP(=O)(Cc1ccc(Nc2ncc3scc(-c4ccccc4C(C)=O)c3n2)cc1)OC,–,–,1080 nM,–,–

SMILES,IC50 (U-87 MG),IC50 (HK-2),IC50 (Focal adhesion kinase 1),IC50 (MDA-MB-231),IC50 (A549)
CCOc1cc(C(=O)NC2CCNCC2)ccc1Nc1ncc2scc(-c3ccccc3OC)c2n1,2030 nM,–,166 nM,4390 nM,5770 nM
COc1ccccc1-c1csc2cnc(Nc3ccc(C(=O)NC4CCNCC4)cc3F)nc12,2370 nM,–,48.3 nM,1610 nM,2750 nM
COc1ccccc1-c1csc2cnc(Nc3ccc(NC(=O)C4CCNCC4)cc3)nc12,1060 nM,11.7 µM,57.7 nM,1050 nM,450 nM
CNC(=O)c1ccc(Nc2ncc3scc(-c4ccccc4OC)c3n2)cc1,710 nM,0.71 µM,79.3 nM,2120 nM,310 nM
COc1ccccc1-c1csc2cnc(Nc3ccc(C(=O)NC4CCNCC4)cc3C(F)(F)F)nc12,2090 nM,–,709 nM,2750 nM,4110 nM
COP(=O)(Cc1ccc(Nc2ncc3scc(-c4cccc(C(C)=O)c4)c3n2)cc1)OC,–,–,351 nM,–,–
COP(=O)(Cc1ccc(Nc2ncc3scc(-c4cccc(NC(C)=O)c4)c3n2)cc1)OC,–,–,377 nM,–,–
CCOP(=O)(Cc1ccc(Nc2ncc3scc(-c4ccccc4OC)c3n2)cc1)OCC,1300 nM,–,157 nM,4940 nM,960 nM
COP(=O)(Cc1ccc(Nc2ncc3scc(-c4cccc(N(C)S(C)(=O)=O)c4)c3n2)cc1)OC,–,–,638 nM,–,–
CNC(=O)c1ccccc1Nc1nc(Nc2ccc(N3CCOCC3)cc2OC)ncc1Cl,1670 nM,–,–,4060 nM,1160 nM
COc1ccccc1-c1csc2cnc(Nc3ccc(NC(=O)[C@@H]4CCCNC4)cc3)nc12,360 nM,–,199 nM,410 nM,410 nM
COc1ccccc1-c1csc2cnc(Nc3ccc(C(=O)N[C@@H]4CCNC4)c(F)c3)nc12,–,–,71.3 nM,260 nM,430 nM
COc1ccccc1-c1csc2cnc(Nc3ccc(NC(=O)[C@H]4CCCNC4)cc3)nc12,300 nM,4.89 µM,167 nM,440 nM,500 nM
COP(=O)(Cc1ccc(Nc2ncc3scc(-c4cccc(S(C)(=O)=O)c4)c3n2)cc1)OC,–,–,140 nM,–,–
CCOP(=O)(Cc1ccc(Nc2ncc3scc(-c4ccccc4OC)c3n2)cc1)N1CCOCC1 (centres undefined),1220 nM,–,351 nM,8350 nM,850 nM
COc1ccccc1-c1csc2cnc(Nc3ccc(NC(=O)CN)cc3)nc12,210 nM,–,144 nM,2770 nM,1950 nM
CNC(=O)c1cccc(-c2csc3cnc(Nc4ccc(CP(=O)(OC)OC)cc4)nc23)c1,–,–,324 nM,–,–
